ChEMBL document CHEMBL3091303, “1,3-Dialkyl-substituted tetrahydropyrimido[1,2-f]purine-2,4-diones as multiple target drugs for the potential treatment of neurodegenerative diseases” (Bioorg Med Chem, 2013)

How the values were obtained:
Adenosine receptor A1 [1] = biological target: T1, Adenosine receptor A1 (Rattus norvegicus, UniProt P25099); assay: Displacement of [3H]CCPA from adenosine A1 receptor in rat brain cortex; assay type: tissue-based
T1 sequence (P25099 whole entry): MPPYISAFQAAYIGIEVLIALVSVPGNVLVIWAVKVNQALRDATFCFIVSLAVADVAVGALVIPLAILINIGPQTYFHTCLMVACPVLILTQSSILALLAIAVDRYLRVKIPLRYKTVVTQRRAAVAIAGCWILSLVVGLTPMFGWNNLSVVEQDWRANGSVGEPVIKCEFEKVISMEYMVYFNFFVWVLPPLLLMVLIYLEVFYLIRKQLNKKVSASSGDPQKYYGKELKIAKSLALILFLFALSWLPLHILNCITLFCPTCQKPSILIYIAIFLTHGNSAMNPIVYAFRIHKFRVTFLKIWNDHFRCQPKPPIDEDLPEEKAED
Outline: (§1)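 Radioligand binding to rat A1 receptors in rat brain cortical membrane preparations. Values are given as Ki, or as % inhibition of radioligand binding at the indicated concentration.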

[2] = biological target: T2, Adenosine receptor A3 (Homo sapiens) (UniProt P0DMS8); assay: Displacement of [3H]PSB-11 from human adenosine A3 receptor expressed in CHO cells relative to control; assay type: cell-based; parameters: concentration or dose not given beside the values; conditions: concentration not given here
T2 sequence (whole entry): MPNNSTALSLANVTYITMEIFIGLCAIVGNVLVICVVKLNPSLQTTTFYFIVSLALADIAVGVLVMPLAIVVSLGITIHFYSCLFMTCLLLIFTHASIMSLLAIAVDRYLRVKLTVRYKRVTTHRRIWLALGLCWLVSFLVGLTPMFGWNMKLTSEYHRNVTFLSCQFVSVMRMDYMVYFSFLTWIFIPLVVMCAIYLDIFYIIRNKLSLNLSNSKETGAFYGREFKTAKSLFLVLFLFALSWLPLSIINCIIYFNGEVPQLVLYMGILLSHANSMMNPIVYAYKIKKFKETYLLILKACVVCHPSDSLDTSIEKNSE

[3] = biological target: T3, Adenosine receptor A1 (Rattus norvegicus) (UniProt P25099); assay: Displacement of [3H]CCPA from adenosine A1 receptor in rat brain cortex relative to control; assay type: tissue-based; parameters: concentration or dose not given beside the values; conditions: concentration not given here; outline: as §1
T3 sequence (whole entry): T1 sequence (P25099 whole entry)

Adenosine receptor A3 = biological target: T4, Adenosine receptor A3 (Homo sapiens, UniProt P0DMS8); assay: Displacement of [3H]PSB-11 from human adenosine A3 receptor expressed in CHO cells; assay type: cell-based
T4 sequence (P0DMS8 whole entry): T2 sequence (whole entry)

[4] = biological target: Adenosine receptor A2a (Rattus norvegicus) (UniProt P30543); assay: Displacement of [3H]MSX-2 from adenosine A2A receptor in rat brain striatum relative to control; assay type: tissue-based; parameters: concentration or dose not given beside the values; conditions: concentration not given here
Outline: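 Radioligand binding to rat A2A receptors in rat brain striatal membrane preparations, reported as % inhibition of radioligand binding at the indicated concentration.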

Adenosine receptor A2b = biological target: T5, Adenosine receptor A2b (Homo sapiens, UniProt P29275); assay: Displacement of [3H]PSB-603 from human adenosine A2B receptor
T5 sequence (P29275 whole entry): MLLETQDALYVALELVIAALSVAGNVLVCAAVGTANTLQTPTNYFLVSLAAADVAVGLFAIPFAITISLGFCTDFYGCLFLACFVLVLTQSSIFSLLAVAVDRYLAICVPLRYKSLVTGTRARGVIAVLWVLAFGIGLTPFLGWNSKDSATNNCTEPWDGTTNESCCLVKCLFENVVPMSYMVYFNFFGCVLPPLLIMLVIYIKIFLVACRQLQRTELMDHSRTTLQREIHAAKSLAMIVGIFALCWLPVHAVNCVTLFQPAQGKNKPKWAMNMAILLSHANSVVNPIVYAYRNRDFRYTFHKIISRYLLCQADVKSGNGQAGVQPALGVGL

[5] = biological target: T6, MAO-A (amine oxidase [flavin-containing] A) (Homo sapiens, UniProt P21397); assay: Inhibition of human MAO-A at 10 uM relative to control
T6 sequence (P21397 whole entry): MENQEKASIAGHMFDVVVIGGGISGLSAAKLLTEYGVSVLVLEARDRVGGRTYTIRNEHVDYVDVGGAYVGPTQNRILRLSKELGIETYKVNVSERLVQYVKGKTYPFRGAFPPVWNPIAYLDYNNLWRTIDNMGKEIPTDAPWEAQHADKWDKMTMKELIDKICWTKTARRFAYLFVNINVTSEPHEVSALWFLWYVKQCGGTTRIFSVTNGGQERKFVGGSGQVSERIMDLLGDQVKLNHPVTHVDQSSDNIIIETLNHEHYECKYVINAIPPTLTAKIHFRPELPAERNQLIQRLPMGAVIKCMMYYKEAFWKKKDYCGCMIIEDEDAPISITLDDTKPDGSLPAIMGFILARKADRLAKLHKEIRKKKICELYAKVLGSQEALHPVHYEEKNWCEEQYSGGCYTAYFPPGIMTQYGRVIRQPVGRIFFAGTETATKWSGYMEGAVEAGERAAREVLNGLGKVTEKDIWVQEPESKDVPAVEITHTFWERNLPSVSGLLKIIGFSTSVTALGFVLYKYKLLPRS
Outline: (§2)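 Human MAO-A and MAO-B inhibition, screened first at a test concentration of 10 µM.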

[6] = biological target: T7, Adenosine receptor A2b (Homo sapiens) (UniProt P29275); assay: Displacement of [3H]PSB-603 from human adenosine A2B receptor relative to control; parameters: concentration or dose not given beside the values; conditions: concentration not given here
T7 sequence (whole entry): T5 sequence (P29275 whole entry)

[7] = biological target: T8, Amine oxidase [flavin-containing] B (Homo sapiens, UniProt P27338); assay: Inhibition of human MAO-B
T8 sequence (P27338 whole entry): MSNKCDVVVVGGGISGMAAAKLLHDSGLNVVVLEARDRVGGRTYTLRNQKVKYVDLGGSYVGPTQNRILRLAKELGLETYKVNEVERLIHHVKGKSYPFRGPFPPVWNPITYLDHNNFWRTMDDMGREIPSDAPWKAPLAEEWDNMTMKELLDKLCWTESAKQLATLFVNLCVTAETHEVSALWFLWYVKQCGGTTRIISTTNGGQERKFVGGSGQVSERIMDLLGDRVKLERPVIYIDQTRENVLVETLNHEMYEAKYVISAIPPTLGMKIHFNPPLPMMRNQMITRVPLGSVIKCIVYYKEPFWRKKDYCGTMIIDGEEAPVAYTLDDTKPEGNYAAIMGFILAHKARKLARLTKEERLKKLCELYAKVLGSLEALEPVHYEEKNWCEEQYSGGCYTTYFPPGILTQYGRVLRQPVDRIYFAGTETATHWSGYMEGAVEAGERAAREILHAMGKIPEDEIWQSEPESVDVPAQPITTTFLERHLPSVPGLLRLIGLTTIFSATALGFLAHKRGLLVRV

[8] = biological target: T9, Amine oxidase [flavin-containing] A (Homo sapiens, UniProt P21397); assay: Inhibition of human MAO-A; outline: as §2
T9 sequence (P21397 whole entry): T6 sequence (P21397 whole entry)

Adenosine receptor A2a [9] = biological target: Adenosine receptor A2a (Rattus norvegicus, UniProt P30543); assay: Displacement of [3H]MSX-2 from adenosine A2A receptor in rat brain striatum; assay type: tissue-based
Adenosine receptor A2a [10] = biological target: Adenosine receptor A2a (Homo sapiens, UniProt P29274); assay: Displacement of [3H]MSX-2 from human adenosine A2A receptor expressed in CHO cells; assay type: cell-based
Outline: (§3)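 Radioligand binding to human receptors recombinantly expressed in Chinese hamster ovary (CHO) cells. Results are Ki, or % inhibition of radioligand binding at the indicated concentration.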

[11] = biological target: T10, MAO-B (amine oxidase [flavin-containing] B) (Homo sapiens, UniProt P27338); assay: Inhibition of human MAO-B at 10 uM relative to control; outline: as §2
T10 sequence (P27338 whole entry): T8 sequence (P27338 whole entry)

Adenosine receptor A1 [12] = biological target: T11, Adenosine receptor A1 (Homo sapiens, UniProt P30542); assay: Displacement of [3H]CCPA from human adenosine A1 receptor expressed in CHO cells; assay type: cell-based; outline: as §3
T11 sequence (P30542 whole entry): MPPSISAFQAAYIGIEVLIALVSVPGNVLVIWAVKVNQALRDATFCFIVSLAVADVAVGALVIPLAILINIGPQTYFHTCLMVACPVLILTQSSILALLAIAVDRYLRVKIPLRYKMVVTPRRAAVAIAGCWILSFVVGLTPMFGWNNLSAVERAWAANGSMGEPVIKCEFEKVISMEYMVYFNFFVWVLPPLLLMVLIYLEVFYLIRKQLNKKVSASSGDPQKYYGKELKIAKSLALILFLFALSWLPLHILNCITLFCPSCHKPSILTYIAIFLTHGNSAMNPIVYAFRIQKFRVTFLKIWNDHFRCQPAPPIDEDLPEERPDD

Adenosine receptor A2a (Rattus norvegicus), sequence (P30543 whole entry): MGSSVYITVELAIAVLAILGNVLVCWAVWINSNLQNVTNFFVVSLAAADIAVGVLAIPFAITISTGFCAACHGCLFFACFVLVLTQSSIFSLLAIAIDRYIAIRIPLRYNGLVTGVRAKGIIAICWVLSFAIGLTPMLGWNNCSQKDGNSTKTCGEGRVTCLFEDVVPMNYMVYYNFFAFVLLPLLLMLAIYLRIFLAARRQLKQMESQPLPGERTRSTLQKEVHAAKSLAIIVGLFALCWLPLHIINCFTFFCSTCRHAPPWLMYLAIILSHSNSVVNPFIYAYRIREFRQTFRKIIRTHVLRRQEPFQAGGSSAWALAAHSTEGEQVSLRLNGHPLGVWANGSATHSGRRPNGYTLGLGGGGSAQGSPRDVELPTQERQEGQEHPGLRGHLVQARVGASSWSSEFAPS
Adenosine receptor A2a (Rattus norvegicus, UniProt P30543), sequence (P30543 whole entry): as above
Adenosine receptor A2a (Homo sapiens, UniProt P29274), sequence (P29274 whole entry): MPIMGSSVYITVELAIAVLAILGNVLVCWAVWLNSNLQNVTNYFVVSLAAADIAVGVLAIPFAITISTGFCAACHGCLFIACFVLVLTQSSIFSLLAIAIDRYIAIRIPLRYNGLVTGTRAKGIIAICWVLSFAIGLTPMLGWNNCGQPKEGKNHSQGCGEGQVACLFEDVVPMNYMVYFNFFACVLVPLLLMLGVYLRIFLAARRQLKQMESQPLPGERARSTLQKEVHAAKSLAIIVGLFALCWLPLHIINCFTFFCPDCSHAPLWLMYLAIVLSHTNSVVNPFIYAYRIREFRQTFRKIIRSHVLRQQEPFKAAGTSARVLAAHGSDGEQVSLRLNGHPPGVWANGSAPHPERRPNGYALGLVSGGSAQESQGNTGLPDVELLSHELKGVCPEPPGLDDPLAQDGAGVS

Ki (Adenosine receptor A1 [1])	inhibition [2]	inhibition [3]	Ki (Adenosine receptor A3)	inhibition [4]	Ki (Adenosine receptor A2b)	inhibition at 10 µM [5]	inhibition [6]	IC50 [7]	IC50 [8]	Ki (Adenosine receptor A2a [9])	Ki (Adenosine receptor A2a [10])	inhibition at 10 µM [11]	Ki (Adenosine receptor A1 [12])	Compound
> 1500 nM	23%	8%	> 1000 nM	40%	> 1000 nM	1%	-4%	3600 nM	> 10000 nM	> 10000 nM				CCCn1c(=O)c2c(nc3n2CCCN3CCC(=O)N2CCN(Cc3ccc(Cl)cc3)CC2)n(CCC)c1=O
> 10000 nM	21%	21%	> 10000 nM		> 1000 nM		11%	> 10000 nM		5540 nM	4610 nM	58%		Cn1c(=O)c2c(nc3n2CCCN3c2cc(Cl)cc(Cl)c2)n(C)c1=O
> 1500 nM	36%	2%	> 10000 nM	27%	> 1000 nM	6%	2%	3480 nM	> 10000 nM	> 10000 nM				Cn1c(=O)c2c(nc3n2CCCN3CC(=O)N2CCN(Cc3ccc(C(F)(F)F)cc3)CC2)n(C)c1=O
> 1500 nM	21%	5%	> 1000 nM	14%	> 1000 nM		-5%	> 10000 nM		> 10000 nM		30%		CCCn1c(=O)c2c(nc3n2CCCN3CCC(=O)N2CCN(c3ccccc3)CC2)n(CCC)c1=O
> 1500 nM	15%	0%	> 10000 nM	41%	> 1000 nM		-8%	> 10000 nM		> 10000 nM		30%		COc1ccc(CN2CCN(C(=O)CN3CCCn4c3nc3c4c(=O)n(C)c(=O)n3C)CC2)cc1
> 1500 nM	32%	3%	> 10000 nM	40%	> 1000 nM	1%		10000 nM	> 10000 nM	> 10000 nM		40%		Cn1c(=O)c2c(nc3n2CCCN3CC(=O)N2CCN(c3ccccc3)CC2)n(C)c1=O
165 nM	14%		> 10000 nM		> 1000 nM	1%	4%	193 nM	> 10000 nM	1640 nM	3780 nM		1700 nM	Cn1c(=O)c2c(nc3n2CCCN3Cc2cc(Cl)cc(Cl)c2)n(C)c1=O
> 10000 nM	3%	32%	> 1000 nM		> 1000 nM		-2%	> 10000 nM		2470 nM	628 nM	22%		C#CCn1c(=O)c2c(nc3n2CCCN3C2CCN(Cc3ccccc3)CC2)n(C)c1=O
> 1500 nM		18%	1600 nM	33%	> 1000 nM		4%	> 10000 nM		> 10000 nM		30%		CCCn1c(=O)c2c(nc3n2CCCN3CC(=O)N2CCN(Cc3ccc(OC)cc3)CC2)n(CCC)c1=O
> 1500 nM		18%	2450 nM	27%	> 1000 nM		6%	10000 nM		> 10000 nM		46%		CCCn1c(=O)c2c(nc3n2CCCN3CC(=O)N2CCN(c3ccccc3)CC2)n(CCC)c1=O
227 nM						5%	8%	10000 nM	> 10000 nM	696 nM	322 nM	51%	1330 nM	C#CCn1c(=O)c2c(nc3n2CCCN3Cc2cccc(OC)c2)n(C)c1=O
> 10000 nM		20%	6320 nM		> 1000 nM	2%	29%	4760 nM	> 10000 nM	624 nM	2530 nM			CCn1c(=O)c2c(nc3n2CCCN3CCc2ccc(OC)cc2)n(CC)c1=O
1070 nM	13%		> 1000 nM	44%	> 300 nM		2%	> 10000 nM		> 10000 nM		34%		CCn1c(=O)c2c(nc3n2CCCN3CCN2CCCCC2)n(CC)c1=O
> 1500 nM		19%	762 nM	36%	> 1000 nM	-2%	7%	10000 nM	> 10000 nM	> 10000 nM		52%		CCCn1c(=O)c2c(nc3n2CCCN3CC(=O)N2CCN(c3ccc(Cl)cc3)CC2)n(CCC)c1=O
114 nM	30%		> 10000 nM		1740 nM	0%		10000 nM	> 10000 nM	259 nM	626 nM	51%	410 nM	C#CCn1c(=O)c2c(nc3n2CCCN3Cc2cccs2)n(C)c1=O
